In the EternaBench riboswitch data:

Test system: MS2 coat protein
Assay: apparent Kd, MS2 coat protein; higher = weaker binding; RNA-MaP array; FMN 200 µM where present
Method in brief: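 SNAP-549-labelled MS2 coat protein, doubled from 0.7 or 1.5 nM to 3 µM, was titrated over designs transcribed by stalled E. coli RNA polymerase on Illumina sequencing-chip clusters. Titrations were run without and then with constant ligand in 100 mM Tris-HCl pH 7.5, 80 mM KCl, 4 mM MgCl2, BSA, DTT, yeast tRNA and Tween-20. The apparent Kd is the median of filtered per-cluster fits to green signal normalised to red-channel RNA signal and control-cluster median Fmax.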

[1] = designed as: OFF switch for flavin mononucleotide, no ligand
[2] = ligand present: flavin mononucleotide, designed as: OFF switch for flavin mononucleotide
[3] = designed as: ON switch for flavin mononucleotide, no ligand
[4] = ligand present: flavin mononucleotide, designed as: ON switch for flavin mononucleotide

Row | Sequence | apparent Kd [1] | apparent Kd [2] | apparent Kd [3] | apparent Kd [4]
1 | GAAAAUACAUGAGGAUCACCCAUGUAGGAUAUCGCUAUUGUAAUCAUGUUACAUGAUUACAAUAGCGAGAAGGACGUGAGAAAG | 0.0247 µM | 0.0223 µM | – | –
2 | GAAACCUAGUCAGGAUAUCGGGCAAUAAUUGCACGAGAAGGGACAUGAGGAUCACCCAUGUACACCUCUGGUGAGUCUCGCAGG | 0.0244 µM | 0.0736 µM | – | –
3 | GAAGGCUGGUAGAAGGAUCCUCACAUGAGGAUCACCCAUGUAACAGCGGAUAGGAUAUACCGUCUUUCAUGUUGGUCUCCCUAA | – | – | 0.461 µM | 0.0466 µM
4 | GAAUAAUUGAUCCUUUUUUAUUACAUGAGGAUCACCCAUGUGCAGGAUAUCGAUUAUUAUAGUUUCGAGAAGGGCAAGAACUAU | 0.0275 µM | 0.128 µM | – | –
5 | GAAUAUUCGUUGUACAUGAGGAUCACCCAUGUAACUUGACAUGAGGAUAUGGAUUCUAAUUGGAUCCAGAAGGCAUGAAUAUUC | – | – | 0.0484 µM | 0.0218 µM
6 | GAAUUCGCAUGAGGAUAUGCACUCAUUUCAUGUGCAGAAGGUAUAACAUUAGACAUGAGGAUCACCCAUGUAUUAGUCAUUAAC | – | – | 0.0101 µM | 0.00937 µM
7 | GACAACAGAGGAUAUGCAUUGAGAUAGUUAUGAAGGUUGUUACAUGAGGAUCACCCAUGUAGAAGGCUGUCGUU | 0.0183 µM | 0.0243 µM | – | –
8 | GACAUACAUGAGGAUCACCCAUGUUCAGGCGAACAAGGAUAUGUGUGGAAACCAUACUAUACAGAAGGUGUCUGUC | – | – | 0.0631 µM | 0.0388 µM
9 | GACAUCGCAGGAUAUUAGGGUUUGUACAUGAGGAUCACCCAUGUUAAUUGGGUUAAUGUCUAAGAAGGGCGGUGUC | 0.147 µM | 0.24 µM | – | –
10 | GACAUGAGGAUCACCCAUGUCCUUCCAGAAGGCUGGCGCGCGAAACCUAAAUCAGUUCCGGGCACAGAGGAUAUGGGCAGUUGG | – | – | 0.0672 µM | 0.0143 µM
11 | GACCGAUAGUCAGGAUAUGCAUGGUUAGUUGAUUACAUGAGGAUCACCCAUGUAGAAGGGACUUUGGCUAAAUCCGUGAUGCGU | 0.0223 µM | 0.0517 µM | – | –
12 | GACCUCACGGUCAGGAUAUCAGAACGUAAUGCGCAUGAGAAGGGACAUGAGGAUCACCCAUGUGGGCUCGUCGC | 0.0135 µM | 0.017 µM | – | –
13 | GACGAACAUGAGGAUCACCCAUGUAAAGACGUACAAGGAUAUGUGUGGAAACCGUACUAUACAGAAGGUGUCUGUC | – | – | 0.0536 µM | 0.0255 µM
14 | GACUGACAUGAGGAUCACCCAUGUAUUCAAACAUGAGGAUAUAUAACACAUCAUCGACGGAUAGAAGGCAUAGAUA | – | – | 0.128 µM | 0.124 µM
15 | GACUGAUUGUAGAAGGUACUUGAAAAUAUUUAAUAACUCAUGUGACAUGAGGAUCACCCAUGUAGUAAGGAUAUACAUAUCACA | – | – | 0.198 µM | 0.091 µM
16 | GACUGAUUGUAGAAGGUACUUGACAAUAUAUUUAAUUAUUGUAGACAUGAGGAUCACCCAUGUAGUAAGGAUAUACUUAUAACA | – | – | 0.0184 µM | 0.00996 µM
17 | GACUGCCGAGGAUAUACAUGAGGAUCACCCAUGUGCUUCAGCAUUUUUUGAUGCAUGGGUAGAAGGCGGUAGUU | 0.453 µM | 0.326 µM | – | –
18 | GACUGCUGAGGAUAUACAUGAGGAUCACCCAUGUGCUUCAGCAUCGAAAGAUGCAUUGGUAGAAGGUAGUAGUC | 0.0114 µM | 0.0201 µM | – | –
19 | GACUGGCAGCUAGGAUAUGGGCGAUCACAUGAGGAUCACCCAUGUCAACAUCAAAACAAGAUUAACCAGAAGGAGCCGCGGGUU | – | – | 0.0161 µM | 0.11 µM
20 | GACUUCCGAGGAUAUACAUGAGGAUCACCCAUGUGCUUCAGCAUUUUUUGAUGCAUGGGUAGAAGGCGGUAGUU | 0.261 µM | 0.281 µM | – | –
21 | GAGAAGUCAGGAUAUGCUGCUCGUCACUUGCGUGAUGAGUAGCAGAAGGGACAUGAGGAUCACCCAUGUGGAAA | 0.107 µM | 0.202 µM | – | –

Row | Sequence | apparent Kd [1] | apparent Kd [2] | apparent Kd [3] | apparent Kd [4]
22 | GAGAUACAUGAGGAUCACCCAUGUGAGGAUAUCGGUUGGAGGAGGUGGAGGUUGAGUACGAGAAGGCACGGAUC | 0.025 µM | 0.0283 µM | – | –
23 | GAGCCAUCGUGAGAUGGCUAACAUACAUGAGGAUCACCCAUGUAGGAUAUCGAUUGCUUUGCAGUCGAGAAGGACAUGUUUAAU | 0.0263 µM | 0.0431 µM | – | –
24 | GAGCCCUAAGGAUAUAGAAGGUCCAACAUGAGGAUCACCCAUGUACGGUGUGGACGUGGGCUAGAAGGUGGAACUU | 0.188 µM | 0.147 µM | – | –
25 | GAGCGAAAGCUCAAUGUCGAUAGCAGAAGGACAUCCUUCAACAUGAAAACAUGAGGAUCACCCAUGUAGGAUAUGCUAUCGACU | 0.00532 µM | 0.00584 µM | – | –
26 | GAGCGAAAGCUCAAUGUCGAUAGCAGAAGGACAUGAAAACAUGAAAAUACAUGAGGAUCACCCAUGUAGGAUAUGCUAUCGACU | 0.0067 µM | 0.0243 µM | – | –
27 | GAGCGAAAGCUCAAUGUCGAUAGCAGAAGGACAUGUAAUCAUGAAAUAACAUGAGGAUCACCCAUGUAGGAUAUGCUAUCGACU | 0.309 µM | 0.0888 µM | – | –
28 | GAGCGAGGGACAGGAUAUGCGGCGAAACUCGCCGCAGAAGGGUCGACAUGAGGAUCACCCAUGUCCUUACGCUCCAAGUAGAGG | – | – | 0.097 µM | 0.488 µM
29 | GAGCGGUGAGCAGGAUAUCCACAUUGCCUCCUACAUGAGGAUCACCCAUGUGGAGAAGGGUUUAUAAGUUCGUGUAUACUCAAU | 0.0105 µM | 0.01 µM | – | –
30 | GAGCUAUGAGGAUAUGCAUAUAUACGGAUUCGUGUAGUACUACAUGAGGAUCACCCAUGUAGAAGGCGUGGCAG | 0.0131 µM | 0.0151 µM | – | –
31 | GAGCUGUGAGGAUAUAAACCUGUGGGCUCAACCUAGCGGGUUUAGAAGGCACAUGAGGAUCACCCAUGUCCCAA | 0.026 µM | 0.262 µM | – | –
32 | GAGUGGAGGUAAGGAUAUACAAUGAUAAUCACAGUAGAAGGUACUAACAUGAGGAUCACCCAUGUAGGACUAUACCAGAGAGGG | – | – | 0.0174 µM | 0.018 µM
33 | GAGUGGUGGAAAGGAUAUGCAUUGUUAUUCACUGUAGAAGGUUCUAACAUGAGGAUCACCCAUGUAGGACUAUUCCUGUGUUUU | – | – | 0.0133 µM | 0.0126 µM
34 | GAGUUGAACGAGAAGGCCACUACAUGAGGAUCACCCAUGUCGUAGAGUAUUGGAGGAUAUCGAUAGGCGUCUCAUGAGGACAUA | 0.0251 µM | 0.0134 µM | – | –
35 | GAUACACAUGAGGAUCACCCAUGUGAGGAUAUGCGUACGUUGUCCGUAGGCGACGUGCGCAGAAGGCGCGUGAG | 0.0526 µM | 0.084 µM | – | –
36 | GAUACACAUGAGGAUCACCCAUGUUAGGAUAUUAGCGGGAAAGCUGUCAAAACGCCGAUGAGAAGGAACAGGAG | 0.0406 µM | 0.0314 µM | – | –
37 | GAUACACAUGAGGAUCACCCAUGUUAGGAUAUUAGCGGGAAAGCUGUCAGACAGUCGAUGAGAAGGAACAGGAG | 0.0325 µM | 0.0316 µM | – | –
38 | GAUAGUCCUGAGAAGGACAUGAGGAUCACCCAUGUGAUUAUACCAGUGCAAUGAAAGCACUGGAUGUAGGAUAUCAGGACUAUC | 0.0153 µM | 0.0961 µM | – | –
39 | GAUCAACAUGAGGAUCACCCAUGUCAGGAUAUGAUACUAUGUACUUCGGUACAUAGUAUCAGAAGGGACAGAUC | 0.122 µM | 0.296 µM | – | –
40 | GAUCAACAUGAGGAUCACCCAUGUGAGGAUAUGAUACUAUGUACUUCGGUACAUAGUAUCAGAAGGCACAUUGA | 0.0872 µM | 0.367 µM | – | –
41 | GAUCAACAUGAGGAUCACCCAUGUGAGGAUAUGAUACUAUGUACUUCGGUACAUAGUAUCAGAAGGCAUGUGGA | 0.158 µM | 0.0394 µM | – | –
42 | GAUCAACAUGAGGAUCACCCAUGUGAGGAUAUGUAUCAUAGAUCUUCGGAUCUAUGAUACAGAAGGCAUGUGGA | 0.204 µM | 0.0465 µM | – | –
